Data on 85 compounds can be found in ChEMBL document CHEMBL1126047, “Novel non-nucleoside inhibitors of HIV-1 reverse transcriptase. 2. Tricyclic pyridobenzoxazepinones and dibenzoxazepinones” (J Med Chem, 1992).

Assay [1] has as its target Human immunodeficiency virus type 1 reverse transcriptase (Human immunodeficiency virus 1) (UniProt Q72547). Nature of the assay: Inhibition of HIV-1 reverse transcriptase at a concentration of 1 uM. The essentials:
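Recombinant p66/p51 heterodimer RT (>95% homogeneous) at 0.5 nM, with poly(rC):oligo(dG) 0.8 µg/mL and 500 nM [3H]dGTP. Compound in DMSO, diluted in buffer; enzyme-started, 1 h at room temperature. TCA/pyrophosphate-precipitated product filtered and counted; inhibition versus no-compound reactions.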

For assay [2], the target named is Human immunodeficiency virus type 1 reverse transcriptase (Human immunodeficiency virus 1, UniProt Q72547). The experiment in a line: In vitro inhibitory activity against HIV-1 reverse transcriptase.
The next assay has as its system T-cell. The experiment in a line: In vitro inhibitory activity against HIV-1(IIIB) replication in human T-cells (c8166). The assay is classed as functional, cell-based. The essentials:
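CD4+ human T-cell line c8166 infected with HIV-1 IIIB. Syncytia formation scored, with IC50 taken as the concentration giving a 50% reduction in centers of syncytia.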

Broadly, the inhibition is the share of the control response that was lost under treatment. A low value points to a response near the control. With `CN1C(=O)c2cccnc2Oc2cc([N+](=O)[O-])ccc21`, in assay [1], the inhibition turned out to be 0%. Broadly, the IC50 is the midpoint of a concentration-inhibition curve. A higher IC50 goes with weaker potency. As for `Cc1ccc2c(c1)Oc1ccc(N)cc1C(=O)N2C`, the inhibition in assay [1] is 96%. In assay [2], this compound displayed a concentration for half-maximal inhibition (IC50) of 0.03 µM.

With `CCN1C(=S)c2cccnc2Oc2cc(C)cc(C)c21`, in assay [1], the inhibition worked out at 82%. Besides, 0.09 µM corresponded to half-maximal inhibition in assay [2] (IC50). In the case of `Cc1cc(CO)c2c(c1)Oc1ncccc1C(=O)N2C`, the inhibition in assay [1] is 39%. The same measure, in the same setting: under `Cc1cc(C)c2c(n1)Oc1ccccc1C(=O)N2C` stands 25%; under `CCN1C(=O)c2cc([N+](=O)[O-])ccc2Oc2ccccc21`, 23%.

For `Cc1ccc2c(c1)Oc1ncccc1C(=O)N2C`, the inhibition in assay [1] worked out at 43%. As to `CN1C(=O)c2cccnc2Oc2cccc(C#N)c21`, the inhibition in assay [1] is 29%.

Consider `CSCCN1C(=O)c2ccccc2Oc2nc(Cl)ccc21`, for which the inhibition in assay [1] came to 79%. In addition, the half-maximal inhibitory concentration (IC50) in assay [2] came to 0.072 µM.

Compound `CON1C(=O)c2ccccc2Oc2ccccc21` had an inhibition in assay [1] of 36%. The compound `Cc1cccc2c1NC(=O)c1cc(N)ccc1O2` registered an inhibition in assay [1] of 31%. Turning to `CCCN1C(=O)c2ccccc2Oc2nc(Cl)ccc21`, in assay [1], the inhibition is 68%. Besides, it took 0.21 µM to reach half-maximal inhibition in assay [2] (IC50). As for `Cc1cc(C)c2c(c1)Oc1ccc(O)cc1C(=O)N2C`, the inhibition in assay [1] is 80%. Also, the concentration for half-maximal inhibition (IC50) in assay [2] was determined as 0.063 µM; in the assay on T-cell it was 0.088 µM. As for `CCCN1C(=O)c2cc(N)ccc2Oc2cc(C)c(C)cc21`, the inhibition in assay [1] amounted to 87%. Further, 0.165 µM corresponded to half-maximal inhibition in assay [2] (IC50). In assay [1], `CCN1C(=O)c2cccnc2Oc2cccc(N)c21` yielded an inhibition of 33%. The compound `Cc1cc(C#N)c2c(c1)Oc1ncccc1C(=O)N2C` had an inhibition in assay [1] of 88%. The compound further registered an IC50 in assay [2] of 0.055 µM. On to `Cc1cc(C)c2c(c1)Oc1ccc(C#N)cc1C(=O)N2C`, for which, in assay [1], the inhibition was determined as 77%. In addition, the values for the IC50 (in assay [2]; in the assay with T-cell) were 0.05 µM and 0.031 µM, respectively. For `Cc1cc(C)c2c(c1)Oc1ccc(N)cc1C(=O)N2C`, in assay [1], the inhibition was 95%. For the same compound, the 50% inhibitory concentration (IC50) in assay [2] came to 0.02 µM. In assay [1], `COC(=N)c1cc(C)cc2c1N(C)C(=O)c1cccnc1O2` gave an inhibition of 0%. Consider `Cc1ccc2c(c1)Oc1ncc([N+](=O)[O-])cc1C(=O)N2C`, for which the inhibition in assay [1] stood at 0%. The compound `Cc1cc2c(cc1C)N(C)C(=O)c1cc(N)cnc1O2` gave an inhibition in assay [1] of 72%. In assay [2], this compound gave an IC50 of 0.322 µM. In the same order, the values of `CCN1C(=O)c2cccnc2Oc2cccc([N+](=O)[O-])c21` are 58% and 0.343 µM.

In assay [1], `CCCN1C(=O)c2ccccc2[S+]([O-])c2ccccc21` (configuration not stated) yielded an inhibition of 20%. The compound `CN1C(=O)c2ccccc2Oc2cc(N)ccc21` came in with an inhibition in assay [1] of 20%. `CCN1C(=O)c2cc(N)cnc2Oc2cc(C)c(C)cc21`: the inhibition in assay [1] was 83%. In addition, the IC50 in assay [2] stood at 0.071 µM. In turn, `Cc1cc2c(cc1C)N(C(C)C)C(=O)c1cc(N)cnc1O2` returned an inhibition in assay [1] of 89%. In addition, the half-maximal inhibitory concentration (IC50) in assay [2] turned out to be 0.045 µM. As to `CN1C(=O)c2cccnc2Oc2ccccc21`, the inhibition in assay [1] was 23%. Compound `Cc1cc2c(c([N+](=O)[O-])c1)N(C)C(=O)c1cccnc1O2` had an inhibition in assay [1] of 85%. Inhibition in assay [2] was half-maximal at 0.023 µM (IC50). `CN1C(=O)c2cc(CN)ccc2Oc2ccccc21`: in assay [1], the inhibition came to 0%. For the compound `CCN1C(=O)c2cc(N)ccc2Oc2ccccc21`, the inhibition in assay [1] was found to be 82%. Besides, in assay [2], the 50% inhibitory concentration (IC50) turned out to be 0.145 µM. In assay [1], `CCCN1C(=O)c2cccnc2Oc2ncccc21` returned an inhibition of 5%.

`C=CCN1C(=O)c2ccccc2Oc2ccccc21` registered an inhibition in assay [1] of 58%. This compound showed an IC50 in assay [2] of 0.465 µM. In the same order, the values of `CC(C)N1C(=O)c2ccccc2Oc2ccccc21` are 73% and 0.34 µM. Turning to `CCCN1C(=O)c2ccccc2Oc2ccccc21`, the inhibition in assay [1] is 72%. Half-maximal inhibition in assay [2] (IC50) required 0.375 µM. Compound `CN1C(=O)c2cc(C#N)ccc2Oc2ccccc21` came in with an inhibition in assay [1] of 12%. Turning to `CCCN1C(=O)c2cc(N)ccc2Oc2cccc(C)c21`, the inhibition in assay [1] was determined as 70%. This compound also came in with an IC50 in assay [2] of 0.26 µM. The compound `CCN1C(=O)c2cc(N)ccc2Oc2ccc(C)cc21` yielded an inhibition in assay [1] of 76%. In assay [2], the half-maximal inhibitory concentration (IC50) turned out to be 0.24 µM.

As for `CCN1C(=O)c2cc(N)ccc2Oc2cc(C)cc(C)c21`, the inhibition in assay [1] stood at 95%. In assay [2], this compound returned an IC50 of 0.043 µM. Turning to `C=CCN1C(=O)c2cccnc2Oc2ccccc21`, in assay [1], the inhibition was determined as 40%.

The compound `Cc1ccc2c(c1)Oc1ccc(O)cc1C(=O)N2C` gave an inhibition in assay [1] of 58%. In addition, inhibition in assay [2] was half-maximal at 0.64 µM (IC50). In the case of `CCCN1C(=O)c2cc(N)ccc2Oc2ccc(C)cc21`, the inhibition in assay [1] stood at 53%.

For the compound `Cc1cc2c(c(C(=O)O)c1)N(C)C(=O)c1cccnc1O2`, the inhibition in assay [1] was 0%. Compound `Cc1cc2c(c(C(N)=O)c1)N(C)C(=O)c1cccnc1O2` gave an inhibition in assay [1] of 31%. In assay [1], `Cc1ccc2c(c1)Oc1ccccc1C(=O)N2C` showed an inhibition of 66%. Further, the midpoint of inhibition in assay [2], the IC50, lay at 0.6 µM. Compound `CCN1C(=O)c2cccnc2Oc2cc(C)cc([N+](=O)[O-])c21` registered an inhibition in assay [1] of 85%. The compound also showed an IC50 in assay [2] of 0.031 µM.

As to `CN1C(=O)c2ccc(N)cc2Oc2ccccc21`, in assay [1], the inhibition turned out to be 19%.

Take `CN1C(=O)c2ccccc2Oc2ncccc21`: in assay [1], the inhibition stood at 2%. As to `CCN1C(=O)c2ccccc2Oc2nc(Cl)ccc21`, the inhibition in assay [1] came out at 35%.

`CN1C(=O)c2cccnc2Oc2cc(O)ccc21` showed an inhibition in assay [1] of 14%. `CCCN1C(=O)c2ccccc2Sc2ccccc21` showed an inhibition in assay [1] of 77%. Further, half-maximal inhibition in assay [2] (IC50) was put at 0.4 µM. In the case of `CN(C)c1ccc2c(c1)Oc1ncccc1C(=O)N2C`, the inhibition in assay [1] is 34%.

Compound `CCCN1C(=O)c2ccccc2S(=O)(=O)c2ccccc21` had an inhibition in assay [1] of 31%. `Cc1cc2c(c(S(C)(=O)=O)c1)N(C)C(=O)c1cccnc1O2`: the inhibition in assay [1] is 27%. In the case of `Cc1cc(C)c2c(c1)Oc1ccccc1C(=O)N2`, the inhibition in assay [1] stood at 39%. Compound `CCN1C(=O)c2ccccc2Oc2ccccc21` returned an inhibition in assay [1] of 54%. Also, it took 0.56 µM to reach half-maximal inhibition in assay [2] (IC50). In the case of `COC(=O)c1cc(C)cc2c1N(C)C(=O)c1cccnc1O2`, the inhibition in assay [1] came to 95%. In addition, the IC50 in assay [2] worked out at 0.022 µM. Consider `CN1C(=O)c2ccccc2Oc2nc(Cl)ccc21`, for which the inhibition in assay [1] was 21%. On to `CCCN1C(=O)c2cc(N)ccc2Oc2ccc(C)c(C)c21`, for which, in assay [1], the inhibition came out at 63%. This compound came in with an IC50 in assay [2] of 0.67 µM. As for `O=C1c2ccccc2Oc2ccccc2N1O`, in assay [1], the inhibition worked out at 15%. With `Cc1cc(C)c2c(c1)Oc1ncc(N)cc1C(=O)N2C`, the inhibition in assay [1] came to 92%. In addition, the concentration for half-maximal inhibition (IC50) in assay [2] worked out at 0.046 µM; in the assay on T-cell, 0.115 µM. As to `O=C1Nc2ccccc2Oc2ccccc21`, the inhibition in assay [1] came out at 30%.

`CN1C(=O)c2cccnc2Oc2cc(F)ccc21` came in with an inhibition in assay [1] of 3%. The compound `CC(C)CN1C(=O)c2ccccc2Oc2ncccc21` gave an inhibition in assay [1] of 29%. Regarding `Cc1cc(C)c2c(c1)Oc1ccccc1C(=O)N2C`, the inhibition in assay [1] was found to be 86%. The IC50 in assay [2] was determined as 0.057 µM; in the assay with T-cell, 0.038 µM. Take `CCCN1C(=O)c2cc(N)ccc2Oc2c(C)cc(C)cc21`: the inhibition in assay [1] amounted to 52%. Further, in assay [2], it took 0.9 µM to reach half-maximal inhibition (IC50). In assay [1], `CCCN1C(=O)c2cc(N)ccc2Oc2cc(C)ccc21` yielded an inhibition of 84%. For the same compound, in assay [2], the IC50 amounted to 0.13 µM.

`Cc1ccc2c(c1)Oc1ncccc1C(=O)N2` returned an inhibition in assay [1] of 5%. Same read-out and setting: under `COc1ccc2c(c1)Oc1ncccc1C(=O)N2C` stands 24%; under `CCN1C(=O)c2cccnc2Oc2ccccc21`, 25%. For `CN1C(=O)c2cccnc2Oc2cc(N)ccc21`, the inhibition in assay [1] worked out at 0%. The same measure, in the same setting: in the case of `CNc1ccc2c(c1)C(=O)N(C)c1ccccc1O2` it was 40%. In turn, `CCN1C(=O)c2cccnc2Oc2cc(C)cc(C)c21` returned an inhibition in assay [1] of 92%. In addition, the concentration for half-maximal inhibition (IC50) in assay [2] was 0.029 µM. In assay [1], `CCN1C(=O)c2cc(N)cnc2Oc2cc(C)cc(C)c21` gave an inhibition of 93%. Also, the results for the IC50 (in assay [2]; in the assay on T-cell) were 0.027 µM and 0.054 µM, respectively. For `CN1C(=O)c2ccccc2Oc2ccccc21`, the inhibition in assay [1] is 20%. As for `CCN1C(=O)c2cccnc2Oc2cc(C)cc(N)c21`, the inhibition in assay [1] turned out to be 73%. In assay [2], 0.132 µM corresponded to half-maximal inhibition (IC50).

`CCN1Cc2ccccc2Oc2ccccc21` registered an inhibition in assay [1] of 12%. `Cc1ccc2c(c1)Oc1ccc(C#N)cc1C(=O)N2C` registered an inhibition in assay [1] of 69%. In assay [2], the IC50 is 0.28 µM. As for `CCCN1C(=O)c2cccnc2Oc2ccccc21`, in assay [1], the inhibition was 31%.

Consider `Cc1cccc2c1N(C)C(=O)c1ccccc1O2`, for which, in assay [1], the inhibition was determined as 36%.

`CCN1C(=O)c2cc(N)ccc2Oc2cccc(C)c21` displayed an inhibition in assay [1] of 90%. Also, the IC50 in assay [2] was found to be 0.06 µM. In the case of `CCN1C(=O)c2cccnc2Oc2cc(C)cc(C#N)c21`, the inhibition in assay [1] was determined as 96%. Further, the half-inhibitory concentration (IC50) in assay [2] is 0.019 µM. As for `CN1C(=O)c2cc(N)ccc2Oc2ccccc21`, in assay [1], the inhibition was 73%. Moreover, the IC50 in assay [2] is 0.18 µM. In the case of `CCCN1C(=S)c2ccccc2Oc2ccccc21`, the inhibition in assay [1] came out at 46%. For the same compound, half-maximal inhibition in assay [2] (IC50) required 2.2 µM. For `Cc1cc(N)c2c(c1)Oc1ncccc1C(=O)N2C`, in assay [1], the inhibition amounted to 53%. Moreover, 1 µM corresponded to half-maximal inhibition in assay [2] (IC50). For `Cc1ccc2c(c1)Oc1ncc(N)cc1C(=O)N2C`, in that order: 57% and 0.25 µM.
